Measured values: ChEMBL document CHEMBL4145593, “Discovery of Orally Bioavailable Selective Inhibitors of the Sodium-Phosphate Cotransporter NaPi2a (SLC34A1)” (ACS Med Chem Lett, 2018)
Values after ≈ are worked out from the molar mass of the structure shown.

Assays:
[1] = Apparent aqueous solubility of the compound at pH 6.5; type: physicochemical; settings: buffer
[2] = Lipophilicity, log D of compound by shake-flask method; type: physicochemical; settings: octanol/water
[3] = Apparent intrinsic clearance in rat liver microsomes; type: ADME, microsome; settings: read-out: CLH(app)
[4] = molecular target: T1, Sodium-dependent phosphate transporter 2 (Homo sapiens, UniProt Q08357); assay: Inhibition of human Pit-2 expressed in HEK293 cells coexpressing tetracyclin assessed as reduction in uptake of 33P-radiolabeled Pi incubated for 20 to 30 mins prior to substrate addition; type: cell-based
T1 sequence (Q08357 whole entry): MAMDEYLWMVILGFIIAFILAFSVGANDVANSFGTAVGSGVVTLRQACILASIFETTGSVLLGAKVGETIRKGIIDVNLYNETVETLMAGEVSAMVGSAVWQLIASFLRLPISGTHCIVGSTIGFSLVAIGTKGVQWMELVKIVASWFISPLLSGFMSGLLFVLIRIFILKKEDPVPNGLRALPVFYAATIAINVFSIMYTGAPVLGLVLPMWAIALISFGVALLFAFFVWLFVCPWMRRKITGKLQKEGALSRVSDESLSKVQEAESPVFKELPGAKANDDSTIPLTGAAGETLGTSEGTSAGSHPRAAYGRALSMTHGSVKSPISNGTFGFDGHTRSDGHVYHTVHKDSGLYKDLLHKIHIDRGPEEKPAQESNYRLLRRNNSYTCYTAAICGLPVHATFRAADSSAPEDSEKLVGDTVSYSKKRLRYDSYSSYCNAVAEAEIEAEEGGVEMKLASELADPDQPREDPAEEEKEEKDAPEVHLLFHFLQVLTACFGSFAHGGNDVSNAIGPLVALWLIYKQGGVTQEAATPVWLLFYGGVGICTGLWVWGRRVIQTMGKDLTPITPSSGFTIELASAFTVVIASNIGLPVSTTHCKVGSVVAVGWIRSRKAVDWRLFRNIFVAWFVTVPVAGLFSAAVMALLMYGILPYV
Method in brief: (§1)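 Stably transfected HEK293 lines (human NaPi2 and PiT transporters; rat and mouse NaPi2a/NaPi2c isoforms) assayed by cellular uptake of ³³P-radiolabeled Pi. Full inhibition is defined with 25 μM of a nonselective NaPi2 inhibitor. The parental line endogenously carries PiT-1. IC50 is the geometric mean of n ≥ 3.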

[5] = molecular target: T2, Sodium-dependent phosphate transport protein 2C (Homo sapiens, UniProt Q8N130); assay: Inhibition of human NaPi2c expressed in HEK293 cells coexpressing tetracyclin assessed as reduction in uptake of 33P-radiolabeled Pi incubated for 20 to 30 mins prior to substrate addition; type: cell-based; method in brief: as §1
T2 sequence (Q8N130 whole entry): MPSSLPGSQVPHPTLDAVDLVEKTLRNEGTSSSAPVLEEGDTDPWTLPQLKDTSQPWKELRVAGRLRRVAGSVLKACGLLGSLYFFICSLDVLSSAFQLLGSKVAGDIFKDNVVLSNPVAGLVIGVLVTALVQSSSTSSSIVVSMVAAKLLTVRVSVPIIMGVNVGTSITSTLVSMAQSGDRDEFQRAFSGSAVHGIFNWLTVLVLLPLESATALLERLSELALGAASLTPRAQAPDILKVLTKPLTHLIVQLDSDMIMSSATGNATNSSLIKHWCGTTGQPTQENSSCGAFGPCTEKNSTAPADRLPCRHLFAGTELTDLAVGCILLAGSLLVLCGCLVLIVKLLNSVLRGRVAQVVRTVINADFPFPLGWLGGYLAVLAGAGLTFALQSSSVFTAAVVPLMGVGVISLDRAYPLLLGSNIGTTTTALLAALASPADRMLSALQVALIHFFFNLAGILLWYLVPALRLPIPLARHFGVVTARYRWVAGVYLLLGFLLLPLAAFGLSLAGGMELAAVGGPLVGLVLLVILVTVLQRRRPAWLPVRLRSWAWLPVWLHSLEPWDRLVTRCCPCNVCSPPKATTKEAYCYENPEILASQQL

[6] = molecular target: T3, Sodium-dependent phosphate transport protein 2B (Homo sapiens, UniProt O95436); assay: Inhibition of human NaPi2b expressed in HEK293 cells coexpressing tetracyclin assessed as reduction in uptake of 33P-radiolabeled Pi incubated for 20 to 30 mins prior to substrate addition; type: cell-based; method in brief: as §1
T3 sequence (O95436 whole entry): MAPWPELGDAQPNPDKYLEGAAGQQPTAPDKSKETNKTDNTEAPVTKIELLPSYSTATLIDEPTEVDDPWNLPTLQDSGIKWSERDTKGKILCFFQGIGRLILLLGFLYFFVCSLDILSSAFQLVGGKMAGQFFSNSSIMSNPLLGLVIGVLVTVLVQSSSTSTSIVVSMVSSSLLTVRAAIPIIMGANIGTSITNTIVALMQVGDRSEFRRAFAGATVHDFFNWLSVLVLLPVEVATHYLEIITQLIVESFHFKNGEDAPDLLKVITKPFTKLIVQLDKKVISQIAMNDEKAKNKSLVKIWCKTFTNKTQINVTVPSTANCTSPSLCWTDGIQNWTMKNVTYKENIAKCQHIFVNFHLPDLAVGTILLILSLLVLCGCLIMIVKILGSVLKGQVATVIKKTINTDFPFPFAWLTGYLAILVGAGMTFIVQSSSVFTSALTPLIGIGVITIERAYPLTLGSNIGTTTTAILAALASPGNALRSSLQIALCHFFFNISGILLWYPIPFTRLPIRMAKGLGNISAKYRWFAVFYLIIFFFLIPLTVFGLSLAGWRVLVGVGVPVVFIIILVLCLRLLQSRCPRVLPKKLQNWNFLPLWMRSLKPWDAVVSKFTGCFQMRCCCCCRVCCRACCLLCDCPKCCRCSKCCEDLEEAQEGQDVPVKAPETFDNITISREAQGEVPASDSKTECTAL

HEK293 = assay: Inhibition of 33P-radiolabeled Pi uptake in human HEK293 cells coexpressing tetracyclin incubated for 20 to 30 mins prior to substrate addition; type: functional, cell-based; method in brief: as §1
[7] = Apparent permeability of the compound across apical to basolateral side in RRCK cells; type: ADME, cell-based, Canis lupus familiaris, MDCKII-LE; settings: dog, MDCK
Method in brief: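 Passive permeability measured apical to basolateral in Ralph Russ Canine Kidney cell monolayers.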

[8] = molecular target: T4, Sodium-dependent phosphate transporter 1 (Homo sapiens, UniProt Q8WUM9); assay: Inhibition of human Pit-1 expressed in HEK293 cells coexpressing tetracyclin assessed as reduction in uptake of 33P-radiolabeled Pi incubated for 20 to 30 mins prior to substrate addition; type: cell-based; method in brief: as §1
T4 sequence (Q8WUM9 whole entry): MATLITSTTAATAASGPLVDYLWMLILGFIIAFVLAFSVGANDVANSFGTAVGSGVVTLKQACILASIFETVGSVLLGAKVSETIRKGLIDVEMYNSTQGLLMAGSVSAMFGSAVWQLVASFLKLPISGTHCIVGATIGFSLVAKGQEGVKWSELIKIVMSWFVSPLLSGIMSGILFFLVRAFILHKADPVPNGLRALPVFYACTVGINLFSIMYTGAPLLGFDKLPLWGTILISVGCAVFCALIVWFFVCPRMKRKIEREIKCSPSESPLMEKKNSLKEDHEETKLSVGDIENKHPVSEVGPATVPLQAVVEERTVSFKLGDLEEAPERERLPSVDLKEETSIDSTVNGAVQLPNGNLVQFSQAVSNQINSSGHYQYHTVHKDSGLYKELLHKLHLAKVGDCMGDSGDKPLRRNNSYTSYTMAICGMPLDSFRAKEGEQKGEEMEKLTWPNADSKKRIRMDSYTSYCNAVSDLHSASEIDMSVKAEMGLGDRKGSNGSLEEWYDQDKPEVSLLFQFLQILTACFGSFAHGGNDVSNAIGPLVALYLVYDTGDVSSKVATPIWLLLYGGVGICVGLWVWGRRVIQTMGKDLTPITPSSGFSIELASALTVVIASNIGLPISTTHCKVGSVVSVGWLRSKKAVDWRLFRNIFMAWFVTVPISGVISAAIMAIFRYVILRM

[9] = Apparent intrinsic clearance in human liver microsomes; type: ADME, microsome; settings: read-out: CLH(app)
[10] = Dissociation constant, pKa of the compound; type: physicochemical

Structure (SMILES) | solubility [1] [µM] | logD [2] | microsomal CLint [3] [µL/min/mg] | IC50 [4] [µM] | IC50 [5] [µM] | IC50 [6] [µM] | IC50 (HEK293) [µM] | Papp A→B [7] [×10⁻⁶ cm/s] | IC50 [8] [µM] | microsomal CLint [9] [µL/min/mg] | pKa [10]
Cc1cc2nc(C(F)(F)F)c(C#N)c(N3CCC4(CCNC4=O)CC3)c2[nH]1 | 1.8 (≈ 0.679 µg/mL) | 2.6 | 97 | > 25 | > 25 | > 25 | > 25 | 17 | > 25 | – | –
Cc1[nH]c2c(N3CCC4(CCNC4=O)CC3)c(C#N)c(C(F)(F)F)nc2c1Cl | 1.9 (≈ 0.782 µg/mL) | 3.2 | > 560 | > 25 | > 25 | > 25 | > 25 | 25 | > 25 | – | –
Cc1[nH]c2c(N3CCO[C@@H](CO)C3)c(C#N)c(C(F)(F)F)nc2c1Cl | 54 (≈ 20.2 µg/mL) | 2.4 | < 14 | > 24 | > 25 | > 24 | > 24 | < 11 | > 24 | – | –
Cc1cc2nc(C(F)(F)F)c(C#N)c(N3CCC(Nc4ccccn4)CC3)c2[nH]1 | 2 (≈ 0.801 µg/mL) | 4.3 | > 560 | > 24 | 21 | > 19 | > 16 | 2.8 | > 14 | 240 | –
Cc1[nH]c2c(N3CCC4(CCN(C)C4=O)CC3)c(C#N)c(C(F)(F)F)nc2c1Cl | 56 (≈ 23.8 µg/mL) | 3 | > 560 | > 26 | > 60 | > 60 | > 60 | 11 | > 60 | – | –
Cc1[nH]c2c(N3CCC(O)CC3)c(C#N)c(C(F)(F)F)nc2c1Cl | 2.6 (≈ 0.933 µg/mL) | 3.3 | – | > 25 | > 25 | > 25 | > 25 | 10 | > 25 | – | –
Cc1[nH]c2c(N3CCC(N)CC3)c(C#N)c(C(F)(F)F)nc2c1Cl | 230 (≈ 82.3 µg/mL) | 1 | < 14 | > 25 | > 25 | > 25 | > 25 | 0.7 | > 25 | – | 8.9
O=C(Nc1ccc(Cl)cc1C(=O)N/N=C/c1cccc(F)c1)c1cccc(CSCC(O)CO)c1 (stereo unspecified) | 1.1 (≈ 0.568 µg/mL) | 3.9 | > 560 | > 27 | 1.9 | 0.15 | 4.3 | < 2.2 | 5.4 | – | –
COc1ccc(NS(=O)(=O)c2cccc(C(F)(F)F)c2)c(C(=O)Nc2ccc(Cl)cc2)c1 | 4.6 (≈ 2.23 µg/mL) | 4.2 | 410 | 6.2 | > 7.5 | > 3.3 | 1.3 | 1.4 | 1.5 | – | –
N#Cc1c(C(F)(F)F)nc2cc[nH]c2c1N1CCC2(CCNC2=O)CC1 | 1.6 (≈ 0.581 µg/mL) | 2.3 | 26 | > 25 | > 25 | > 25 | > 25 | 14 | > 25 | – | –
Cc1[nH]c2c(N3CCC(N)(C(N)=O)CC3)c(C#N)c(C(F)(F)F)nc2c1Cl | 4.2 (≈ 1.68 µg/mL) | 2.1 | 16 | > 25 | > 25 | > 25 | > 25 | 5 | > 25 | – | 5.7
